Laboratory results taken from ChEMBL document CHEMBL1132700, “Design, synthesis, structure-activity relationships, and biological characterization of novel arylalkoxyphenylalkylamine sigma ligands as potential antipsychotic drugs” (J Med Chem, 1999).

Tests used:
[1] = target: D(2) dopamine receptor (Rattus norvegicus, UniProt P61169); assay: Inhibitory concentration against radioligand [3H](-)-sulpiride binding to Dopamine receptor D2 in rat
Summary of the method: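 Striatal membranes from male Wistar rats (200–250 g), homogenized in 50 mM Tris/HCl pH 7.7, washed by repeated 50000g spins. Filtration on PEI-soaked glass-fiber filters, then scintillation counting. IC50 by nonlinear curve fitting, duplicate determinations.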

[2] = target: Sigma non-opioid intracellular receptor 1 (Rattus norvegicus, UniProt Q9R0C9); assay: Inhibitory concentration against radioligand [3H]3-PPP binding to Sigma opioid receptor type 1 in rat brain membrane; assay type: cell membranes
Summary of the method: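 Rat whole-brain membranes from male Wistar rats (200–250 g), homogenized in 50 mM Tris/HCl pH 7.7, washed by repeated 50000g spins. Incubated with 2 nM [3H]-(+)-3-PPP and at least five concentrations of unlabeled drug. Filtered on polyethylenimine-soaked glass-fiber filters and counted by scintillation. IC50 from nonlinear curve fitting of competition data, duplicate determinations.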

[3] = organism: Mus musculus; assay: Effective dose against (+)-SKF-10047-induced stereotyped behavior in mice was determined; assay type: functional
Summary of the method: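 Male ICR mice (25–30 g, 10 per group) acclimatized at least 1 h. Test drug given orally 30 min before (+)-SKF10,047 30 mg/kg ip. Stereotypy scored on a 0–5 scale from 10 min post-injection, every 5 min for 40 min. Vehicle plus three doses were tested. Total score expressed as percent of control, and ED25 derived.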

[4] = system: Mus musculus; assay: Effect at an intraperitoneal dose of 10 mg/kg against methamphetamine-induced hyperlocomotion in mice; assay type: functional
[5] = target: Glutamate receptor ionotropic, NMDA 1 (Rattus norvegicus, UniProt P35439); assay: Inhibitory concentration against radioligand [3H]PCP binding to PCP site of N-methyl-D-aspartate glutamate receptor in rat
Summary of the method: (§1)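 Male Wistar rat brain membranes in 50 mM Tris/HCl pH 7.7. Radioligands: PCP site 5 nM [3H]-PCP; D1 1 nM [3H]-SCH23390; 5-HT1A 0.2 nM [3H]-8-OH-DPAT; 5-HT2 5 nM [3H]-ketanserin; α1 0.2 nM [3H]-prazosin. Competition with at least five drug concentrations, filtration on PEI-soaked glass-fiber filters, scintillation counting, IC50 by nonlinear curve fit.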

[6] = target: T1, Adrenergic receptor alpha-1 (Rattus norvegicus, UniProt P15823+P23944+P43140); assay: Inhibitory concentration against radioligand [3H]prazosin binding to Alpha-1 adrenergic receptor in rat; summary of the method: as §1
T1 sequence (P15823 whole entry): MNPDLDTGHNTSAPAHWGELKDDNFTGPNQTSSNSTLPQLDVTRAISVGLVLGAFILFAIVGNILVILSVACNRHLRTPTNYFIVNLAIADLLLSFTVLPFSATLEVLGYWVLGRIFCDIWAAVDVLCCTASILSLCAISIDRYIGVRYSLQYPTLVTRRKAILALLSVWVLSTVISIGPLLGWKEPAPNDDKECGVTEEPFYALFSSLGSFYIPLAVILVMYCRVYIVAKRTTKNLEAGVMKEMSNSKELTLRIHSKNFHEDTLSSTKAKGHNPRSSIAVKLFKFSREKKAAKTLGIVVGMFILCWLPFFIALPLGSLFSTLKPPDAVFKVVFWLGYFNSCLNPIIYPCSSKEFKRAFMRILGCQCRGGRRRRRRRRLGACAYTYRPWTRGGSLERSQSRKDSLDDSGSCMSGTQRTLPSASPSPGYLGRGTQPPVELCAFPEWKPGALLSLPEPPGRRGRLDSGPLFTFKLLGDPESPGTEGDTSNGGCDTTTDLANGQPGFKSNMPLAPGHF
T1 sequence (P23944 whole entry): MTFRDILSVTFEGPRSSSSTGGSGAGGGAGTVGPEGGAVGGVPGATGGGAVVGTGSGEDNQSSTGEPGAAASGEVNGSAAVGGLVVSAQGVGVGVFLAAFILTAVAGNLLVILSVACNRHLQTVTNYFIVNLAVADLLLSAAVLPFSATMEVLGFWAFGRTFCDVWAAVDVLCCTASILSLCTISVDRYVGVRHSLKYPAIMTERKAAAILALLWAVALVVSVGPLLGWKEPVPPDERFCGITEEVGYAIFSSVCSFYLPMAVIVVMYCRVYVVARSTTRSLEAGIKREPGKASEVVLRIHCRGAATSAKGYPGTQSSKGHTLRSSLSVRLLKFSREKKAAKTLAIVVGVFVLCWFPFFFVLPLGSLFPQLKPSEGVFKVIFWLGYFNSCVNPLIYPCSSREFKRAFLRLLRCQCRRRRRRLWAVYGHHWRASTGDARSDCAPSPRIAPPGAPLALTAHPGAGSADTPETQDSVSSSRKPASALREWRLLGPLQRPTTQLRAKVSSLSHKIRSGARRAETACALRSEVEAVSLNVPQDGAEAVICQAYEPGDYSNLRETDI
T1 sequence (P43140 whole entry): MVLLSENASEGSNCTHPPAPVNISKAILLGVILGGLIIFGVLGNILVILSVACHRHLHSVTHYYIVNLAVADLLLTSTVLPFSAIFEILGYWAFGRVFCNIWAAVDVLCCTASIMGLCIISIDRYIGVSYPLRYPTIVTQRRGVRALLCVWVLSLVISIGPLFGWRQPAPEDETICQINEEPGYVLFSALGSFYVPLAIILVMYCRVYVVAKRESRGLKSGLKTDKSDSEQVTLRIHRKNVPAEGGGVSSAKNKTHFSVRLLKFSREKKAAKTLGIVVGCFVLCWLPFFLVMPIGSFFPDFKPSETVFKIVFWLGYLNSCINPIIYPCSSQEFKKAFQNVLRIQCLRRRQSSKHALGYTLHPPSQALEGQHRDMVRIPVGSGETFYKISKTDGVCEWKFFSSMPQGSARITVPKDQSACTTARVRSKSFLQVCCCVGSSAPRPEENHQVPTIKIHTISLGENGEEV

[7] = target: Serotonin 2 (5-HT2) receptor (Rattus norvegicus, UniProt P30994+P08909+P14842); assay: Inhibitory concentration against radioligand [3H]ketanserin binding to 5-hydroxytryptamine 2 receptor in rat; summary of the method: as §1
[8] = target: D(1A) dopamine receptor (Rattus norvegicus, UniProt P18901); assay: Inhibitory concentration against radioligand [3H]SCH-23390 binding to Dopamine receptor D1 in rat; summary of the method: as §1
[9] = target: T2, 5-hydroxytryptamine receptor 1A (Rattus norvegicus, UniProt P19327); assay: Inhibitory concentration against radioligand [3H]hydroxy-2-(di-n-propylamino)-tetralin binding to 5-hydroxytryptamine 1A receptor in rat; summary of the method: as §1
T2 sequence (P19327 whole entry): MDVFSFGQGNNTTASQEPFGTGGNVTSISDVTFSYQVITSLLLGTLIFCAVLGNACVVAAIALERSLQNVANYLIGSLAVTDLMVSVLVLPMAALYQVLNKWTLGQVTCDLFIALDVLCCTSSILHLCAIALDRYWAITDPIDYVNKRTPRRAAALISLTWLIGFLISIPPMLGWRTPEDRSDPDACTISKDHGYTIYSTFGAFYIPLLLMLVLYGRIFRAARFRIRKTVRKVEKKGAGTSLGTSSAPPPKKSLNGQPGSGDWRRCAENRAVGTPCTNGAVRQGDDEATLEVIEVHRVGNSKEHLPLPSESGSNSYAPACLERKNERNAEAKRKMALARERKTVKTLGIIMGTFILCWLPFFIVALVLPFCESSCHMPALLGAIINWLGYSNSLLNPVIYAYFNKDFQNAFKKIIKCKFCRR

Chain of Sigma non-opioid intracellular receptor 1 (Q9R0C9 whole entry): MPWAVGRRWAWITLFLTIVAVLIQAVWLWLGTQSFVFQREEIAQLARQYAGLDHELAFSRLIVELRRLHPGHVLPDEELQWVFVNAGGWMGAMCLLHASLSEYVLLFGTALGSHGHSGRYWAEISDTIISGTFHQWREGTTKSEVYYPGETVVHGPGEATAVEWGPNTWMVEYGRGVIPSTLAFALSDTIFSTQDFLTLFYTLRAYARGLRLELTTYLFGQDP
Chain of D(2) dopamine receptor (P61169 whole entry): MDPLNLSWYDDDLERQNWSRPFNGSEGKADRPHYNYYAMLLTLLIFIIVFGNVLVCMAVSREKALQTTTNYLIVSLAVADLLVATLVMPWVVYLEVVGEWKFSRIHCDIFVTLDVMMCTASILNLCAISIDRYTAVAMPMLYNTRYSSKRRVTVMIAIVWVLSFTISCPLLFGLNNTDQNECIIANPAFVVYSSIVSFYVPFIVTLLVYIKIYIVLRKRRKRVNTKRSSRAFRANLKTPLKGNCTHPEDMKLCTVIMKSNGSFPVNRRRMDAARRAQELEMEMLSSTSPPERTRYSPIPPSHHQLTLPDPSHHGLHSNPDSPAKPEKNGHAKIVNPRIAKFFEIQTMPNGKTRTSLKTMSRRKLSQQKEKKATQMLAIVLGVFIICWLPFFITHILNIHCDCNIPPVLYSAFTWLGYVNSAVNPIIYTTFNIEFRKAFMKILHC
Chain of D(1A) dopamine receptor (P18901 whole entry): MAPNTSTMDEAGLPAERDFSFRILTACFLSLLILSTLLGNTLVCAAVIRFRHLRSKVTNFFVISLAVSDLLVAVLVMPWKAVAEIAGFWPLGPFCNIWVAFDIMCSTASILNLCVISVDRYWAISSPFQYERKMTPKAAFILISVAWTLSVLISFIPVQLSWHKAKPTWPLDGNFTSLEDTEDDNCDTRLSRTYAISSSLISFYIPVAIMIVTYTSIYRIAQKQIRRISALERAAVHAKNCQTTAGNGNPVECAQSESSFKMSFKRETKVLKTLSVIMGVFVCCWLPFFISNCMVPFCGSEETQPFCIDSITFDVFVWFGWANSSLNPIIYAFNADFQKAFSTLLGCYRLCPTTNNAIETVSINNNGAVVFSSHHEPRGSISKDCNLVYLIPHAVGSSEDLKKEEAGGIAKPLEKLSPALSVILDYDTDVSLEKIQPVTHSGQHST

SMILES | IC50 [1] | IC50 [2] | also measured
CCCN(CCC)CCCc1cccc(OC)c1OCCc1ccccc1 | > 1000 nM | 13 nM | 
CCCN(CCC)CCc1ccc(OC)c(OCCc2cccs2)c1 | > 1000 nM |  | 
CN1CCc2cccc3c2[C@H]1Cc1ccc(O)c(O)c1-3 [APOMORPHINE] |  | > 1000 nM | 
COc1ccc(CCN2CCOCC2)cc1OCCc1ccccc1 | > 1000 nM | > 1000 nM | 
CCCN(CCC)CCCCc1cc(Cl)ccc1OCCc1ccccc1 | > 1000 nM | 26 nM | 
COc1cccc(CCN2CCOCC2)c1OCCc1ccccc1 | > 1000 nM | 373 nM | 
COc1ccc(CCN2CCN(c3ccccc3OC)CC2)cc1OCCc1ccccc1 | 11 nM | 25 nM | 
CCCN(CCC)CCc1cc(Br)cc(Br)c1OCCc1ccccc1 | > 1000 nM | 774 nM | 
CCCN(CCC)CCc1ccc(O)c2c1-c1ccccc1CO2 | > 1000 nM | 558 nM | 
COc1ccc(CCN2CCN(c3ccccn3)CC2)cc1OCCc1ccccc1 | 295 nM | 112 nM | 
Clc1ccc(OCCc2ccccc2)c(CCN2CCOCC2)c1 | 163 nM | 308 nM | 
OC(CCCN1CCN(c2ncc(F)cn2)CC1)c1ccc(F)cc1 (stereo not given) [BMY-14802] | > 1000 nM |  | ED25 [3]: 7.6 mg/kg
CCCN(CCC)CCc1cc(Cl)ccc1OCc1ccccc1 | 337 nM | 118 nM | 
CCCN(CCC)CCc1cccc(OC)c1OCCCc1ccccc1 | > 1000 nM | 1.7 nM | 
COc1ccc(CCN)cc1OCCc1ccccc1 | > 1000 nM |  | 
CCCN(CCCO)CCc1ccc(OC)c(OCCc2ccccc2)c1 | > 1000 nM | 19 nM | 
CCCN(CCC)CCc1ccc(OC)c(OCCc2cccc(Cl)c2)c1 | > 1000 nM |  | 
CCCN(CCC)CCc1ccc(O)c(OCCc2ccccc2)c1 | > 1000 nM |  | 
CCCN(CCC)CCc1ccc(OC)cc1OCCc1ccccc1 | > 1000 nM |  | 
CCCNCCc1ccc(OC)c(OCCc2ccccc2)c1 | > 1000 nM |  | 
Cc1cccc(N2CCN(CCCc3cc(Cl)ccc3OCCc3ccccc3)CC2)n1 | 293 nM | 415 nM | 
Clc1ccc(OCCc2ccccc2)c(CCN2CCN(c3ccccn3)CC2)c1 | 51 nM | > 1000 nM | 
O=C(CCCN1CCC(O)(c2ccc(Cl)cc2)CC1)c1ccc(F)cc1 [HALOPERIDOL] |  |  | Control [4]: 7.3%
COc1ccccc1N1CCN(CCc2cc(Cl)ccc2OCCc2ccccc2)CC1 | 88 nM | 640 nM | 
CCCN(CCC)CCc1cccc(F)c1OCCc1ccccc1 | > 1000 nM | 22 nM | 
COc1ccc(CCN2CCCC2)cc1OCCc1ccccc1 | > 1000 nM |  | 
Clc1ccc(OCCc2ccccc2)c(CCCN2CCN(c3ccccc3)CC2)c1 | 180 nM |  | 

SMILES | IC50 [1] | IC50 [2] | also measured
CCCN(CCC)CCc1ccc(OC)c(OCCCc2ccccc2)c1 | > 1000 nM |  | 
CCCN(CCC)CCc1ccc(Cl)cc1OCCc1ccccc1 | > 1000 nM |  | 
CCCN(CCC)CCc1ccc(OCCc2ccccc2)c(O)c1 | > 1000 nM | 25 nM | 
CCCN(CCC)CCc1ccc(OC)c2c1-c1ccccc1CO2 | > 1000 nM | 990 nM | 
CCCN(CCC)CCc1cc(Cl)ccc1OCCc1ccccc1.O=C(O)C(=O)O |  |  | IC50 [5]: > 1000 nM; ED25 [3]: 235 mg/kg; IC50 [6]: 90 nM; IC50 [7]: 196 nM; IC50 [8]: > 1000 nM; IC50 [9]: 289 nM
COc1ccccc1N1CCN(CCCc2cc(Cl)ccc2OCCc2ccccc2)CC1 | 16 nM | 319 nM | 
CCCN(CCc1ccc(OC)c(OCCc2ccccc2)c1)CCC(C)C | 680 nM | 2.9 nM | 
CCCN(CCC)CCc1ccc(OC)c(OCCc2ccc(F)cc2)c1 | > 1000 nM | 1 nM | 
COc1cccc(CCN2CCN(c3ccccn3)CC2)c1OCCc1ccccc1 | 137 nM | > 1000 nM | 
CCCN(CCC)CCc1cc(Cl)ccc1OCCCc1ccccc1 | 876 nM | 56 nM | 
COc1cccc(CCN2CCN(c3ccccc3)CC2)c1OCCc1ccccc1 | 66 nM | 328 nM | 
CCCN(CCC)CCc1ccc(OC)c(OCCc2ccc(OC)cc2)c1 | > 1000 nM | 1 nM | 
CCCN(CCC)CCc1ccccc1OCCc1ccccc1 | 436 nM | 15 nM | 
CCCN(CCC)CCc1cc(F)ccc1OCCc1ccccc1 | > 1000 nM | 13 nM | 
Clc1ccc(OCCc2ccccc2)c(CCCN2CCN(c3ccccn3)CC2)c1 | 93 nM | 118 nM | 
CCCN(CCC)CCc1ccc(OCCc2ccccc2)cc1OC | > 1000 nM |  | 
Clc1ccc(OCCc2ccccc2)c(CCN2CCN(c3ncccn3)CC2)c1 | 143 nM | > 1000 nM | 
CCCN(CCC)CCc1cc(Cl)cc(Cl)c1OCCc1ccccc1 | > 1000 nM | 281 nM | 
CCCN(CCC)CCc1cc(Br)ccc1OCCCc1ccccc1 | 685 nM | 44 nM | 
CCCN(CCC)CCc1ccc(OCCc2ccccc2)c(OC)c1 | > 1000 nM | 12 nM | 
COc1cccc(CCN2CCCC2)c1OCCc1ccccc1 | > 1000 nM |  | 
Clc1ccc(OCCc2ccccc2)c(CCN2CCCC2)c1 | 69 nM | 36 nM | 
CCCCCCN(CCC)CCc1ccc(OC)c(OCCc2ccccc2)c1 | 619 nM | 1.8 nM | 
CCCN(CCC)CCc1ccc(OC)c(OCCc2ccc(OC)c(OC)c2)c1 |  | 67 nM | 
Clc1ccc(OCCc2ccccc2)c(CCCN2CCN(c3ncccn3)CC2)c1 | 115 nM | 169 nM | 
CCCN(CCC)CCc1ccc(OC)c(OCc2ccccc2)c1.O=C(O)C(=O)O | > 1000 nM | 28 nM | 
